Results from ChEMBL document CHEMBL1155281, “Synthesis, spectroscopic characterization and antibacterial activity of new cobalt(II) complexes of unsymmetrical tetradentate (OSN2) Schiff base ligands” (2009).
Values after ≈ are worked out from the molar mass of the structure shown.

Legend:
Streptococcus pyogenes [1] = experiment: Antibacterial activity against Streptococcus pyogenes RITCC 1940 at 100 ul after overnight incubation by agar well diffusion method; format: functional
Method in brief: (§1)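 Agar well diffusion. Inoculum came from a 12 h, 37 °C enrichment culture in 1 ml Mueller–Hinton broth and was spread on Mueller–Hinton agar. Wells cut with a 6 mm cork borer and filled with 100 µL of compound solution; methanol blank. Incubated overnight at 37 °C, then inhibition zone diameter measured. Triplicate, averaged.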

Streptococcus agalactiae [2] = experiment: Antibacterial activity against Streptococcus agalactiae RITCC 1913 at 100 ul after overnight incubation by agar well diffusion method; format: functional; method in brief: as §1
Staphylococcus aureus [3] = experiment: Antibacterial activity against Staphylococcus aureus RITCC 1885 at 100 ul after overnight incubation by agar well diffusion method; format: functional; method in brief: as §1
Bacillus anthracis [4] = experiment: Antibacterial activity against Bacillus anthracis RITCC 1036 at 100 ul after overnight incubation by agar well diffusion method; format: functional
Klebsiella pneumoniae [5] = experiment: Antibacterial activity against Klebsiella pneumoniae RITCC 1249 at 100 ul after overnight incubation by agar well diffusion method; format: functional; method in brief: as §1
Pseudomonas aeruginosa [6] = experiment: Antibacterial activity against Pseudomonas aeruginosa RITCC 1547 at 100 ul after overnight incubation by agar well diffusion method; format: functional; method in brief: as §1
Streptococcus pyogenes [7] = experiment: Antibacterial activity against Streptococcus pyogenes RITCC 1940 after 24 hrs by macrodilution broth susceptibility assay; format: functional; details: RITCC 1940, 24 h
Method in brief: (§2)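 Macro-dilution broth series of 12 tubes, each holding 1 ml Mueller–Hinton broth. Tube one received 1 ml of 100 mg/ml test solution, then serial dilution down the series. Added 1 ml bacterial suspension matched to 0.5 McFarland (1.5 ×10⁸ cfu/ml). Incubated 37 °C for 24 h. MIC taken as the last tube without turbidity.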

Streptococcus agalactiae [8] = experiment: Antibacterial activity against Streptococcus agalactiae RITCC 1913 after 24 hrs by macrodilution broth susceptibility assay; format: functional; details: RITCC 1913, 24 h; method in brief: as §2
Staphylococcus aureus [9] = experiment: Antibacterial activity against Staphylococcus aureus RITCC 1885 after 24 hrs by macrodilution broth susceptibility assay; format: functional; details: RITCC 1885, 24 h; method in brief: as §2
Bacillus anthracis [10] = experiment: Antibacterial activity against Bacillus anthracis RITCC 1036 after 24 hrs by macrodilution broth susceptibility assay; format: functional; details: RITCC 1036, 24 h
Klebsiella pneumoniae [11] = experiment: Antibacterial activity against Klebsiella pneumoniae RITCC 1249 after 24 hrs by macrodilution broth susceptibility assay; format: functional; details: RITCC 1249, 24 h; method in brief: as §2
Pseudomonas aeruginosa [12] = experiment: Antibacterial activity against Pseudomonas aeruginosa RITCC 1547 after 24 hrs by macrodilution broth susceptibility assay; format: functional; details: RITCC 1547, 24 h; method in brief: as §2
Streptococcus pyogenes [13] = experiment: Antibacterial activity against Streptococcus pyogenes RITCC 1940 at 10 ug after overnight incubation by agar well diffusion method; format: functional, organism-based
Method in brief: (§3)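 Bacteria were enriched in 1 ml Mueller–Hinton broth at 37 °C for 12 h, then cultured on Mueller–Hinton agar. Wells were cut with a 6 mm cork borer and filled with test solution, with gentamicine as the standard antibiotic. Plates were incubated overnight at 37 °C and inhibition-zone diameters were measured. Values are the average of triplicates. A methanol-only blank was included.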

Bacillus anthracis [14] = experiment: Antibacterial activity against Bacillus anthracis RITCC 1036 at 10 ug after overnight incubation by agar well diffusion method; format: functional, organism-based
Klebsiella pneumoniae [15] = experiment: Antibacterial activity against Klebsiella pneumoniae RITCC 1249 at 10 ug after overnight incubation by agar well diffusion method; format: functional, organism-based; method in brief: as §3

Compound | inhibition zone (IZ) (Streptococcus pyogenes [1]) | inhibition zone (IZ) (Streptococcus agalactiae [2]) | inhibition zone (IZ) (Staphylococcus aureus [3]) | inhibition zone (IZ) (Bacillus anthracis [4]) | inhibition zone (IZ) (Klebsiella pneumoniae [5]) | inhibition zone (IZ) (Pseudomonas aeruginosa [6]) | MIC (Streptococcus pyogenes [7]) | MIC (Streptococcus agalactiae [8]) | MIC (Staphylococcus aureus [9]) | MIC (Bacillus anthracis [10]) | MIC (Klebsiella pneumoniae [11]) | MIC (Pseudomonas aeruginosa [12]) | inhibition zone (IZ) (Streptococcus pyogenes [13]) | inhibition zone (IZ) (Bacillus anthracis [14]) | inhibition zone (IZ) (Klebsiella pneumoniae [15])
O=[N+]([O-])c1ccc(O)c(/C=N/CCSCCc2ccccn2)c1 | 40 mm | 30 mm | 20 mm | 20 mm | 20 mm | 20 mm | 6.25 mg/mL (≈ 18.9 mM) | 12.5 mg/mL (≈ 37.7 mM) | 25 mg/mL (≈ 75.4 mM) | 25 mg/mL (≈ 75.4 mM) | 25 mg/mL (≈ 75.4 mM) | 25 mg/mL (≈ 75.4 mM) | – | – | –
GENTAMICIN | – | – | – | – | – | – | – | – | – | – | – | – | 20 mm | 32 mm | 20 mm
Oc1ccc(Br)cc1/C=N/CCSCCc1ccccn1 | 40 mm | 50 mm | 40 mm | 50 mm | 30 mm | 20 mm | 6.25 mg/mL (≈ 17.1 mM) | 3.12 mg/mL (≈ 8.55 mM) | 6.25 mg/mL (≈ 17.1 mM) | 3.12 mg/mL (≈ 8.55 mM) | 12.5 mg/mL (≈ 34.2 mM) | 25 mg/mL (≈ 68.4 mM) | – | – | –
COc1ccc(O)c(/C=N/CCSCCc2ccccn2)c1 | 40 mm | 20 mm | 10 mm | 20 mm | 20 mm | 10 mm | 6.25 mg/mL (≈ 19.8 mM) | 25 mg/mL (≈ 79 mM) | 50 mg/mL (≈ 158 mM) | 25 mg/mL (≈ 79 mM) | 25 mg/mL (≈ 79 mM) | 50 mg/mL (≈ 158 mM) | – | – | –
